The source made the active and inactive calls. No cut-off for these calls is given here.
How the values were obtained:
Toll-like receptor 4 [1] = molecular target: T1, Toll-like receptor 4 (Mus musculus, UniProt Q9QUK6); assay: Inhibition of LPS-induced TLR4 activation in mouse RAW264.7 cells assessed as reduction in NO production after 18 to 24 hrs; format: cell-based
T1 sequence (Q9QUK6 whole entry): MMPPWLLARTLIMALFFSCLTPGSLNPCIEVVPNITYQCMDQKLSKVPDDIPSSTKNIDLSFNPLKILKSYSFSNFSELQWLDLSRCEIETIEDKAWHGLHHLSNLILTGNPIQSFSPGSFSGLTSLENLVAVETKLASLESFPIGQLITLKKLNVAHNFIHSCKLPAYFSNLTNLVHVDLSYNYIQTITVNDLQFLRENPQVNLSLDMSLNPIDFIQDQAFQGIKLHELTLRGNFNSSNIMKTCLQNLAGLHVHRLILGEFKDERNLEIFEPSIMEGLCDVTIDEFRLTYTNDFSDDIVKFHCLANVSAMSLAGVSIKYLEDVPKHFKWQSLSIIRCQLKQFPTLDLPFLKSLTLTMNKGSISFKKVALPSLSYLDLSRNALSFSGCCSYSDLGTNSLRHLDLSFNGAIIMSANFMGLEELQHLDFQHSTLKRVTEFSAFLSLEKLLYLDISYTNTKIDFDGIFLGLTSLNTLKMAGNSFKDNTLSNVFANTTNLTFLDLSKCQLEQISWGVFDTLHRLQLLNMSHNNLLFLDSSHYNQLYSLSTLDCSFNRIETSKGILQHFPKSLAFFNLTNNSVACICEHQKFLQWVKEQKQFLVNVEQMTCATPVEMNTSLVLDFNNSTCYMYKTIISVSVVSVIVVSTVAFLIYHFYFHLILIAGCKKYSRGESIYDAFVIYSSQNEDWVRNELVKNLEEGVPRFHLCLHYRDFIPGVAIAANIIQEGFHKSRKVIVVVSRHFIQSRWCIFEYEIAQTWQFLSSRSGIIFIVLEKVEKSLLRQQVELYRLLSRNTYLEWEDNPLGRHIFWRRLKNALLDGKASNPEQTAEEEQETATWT
How it was run: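 RAW264.7 cells, 100,000 per well, grown 24 h in RPMI with 10% FBS, then switched to unsupplemented RPMI. LPS and compound added together, 18–24 h at 37 °C. Medium nitrite measured with 2,3-diaminonaphthalene (ex 365/em 450 nm) against a nitrite standard curve. Quadruplicate; IC50 by a modified Kou-type method.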

Blood = assay: Cytotoxicity against human whole blood assessed as hemolysis at 1 mM; format: tissue-based; settings: 1000 µM
How it was run: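 Human whole blood anticoagulated with lepirudin, exposed to compound at up to 1 mM; hemolysis checked.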

Toll-like receptor 4 [2] = molecular target: T2, Toll-like receptor 4 (Homo sapiens, UniProt O00206); assay: Inhibition of LPS-induced TLR4 activation in human whole blood assessed as inhibition of IL-8 release preincubated for 5 to 10 mins
How it was run: (§1)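 Fresh human blood anticoagulated with lepirudin, preincubated with compound 5–10 min at 37 °C, then stimulated with 100 ng/mL ultrapure E. coli 0111:B4 LPS, rotating 2 h at 37 °C. Stopped with EDTA 10 mM final; plasma TNF-α, IL-8 and IL-6 measured by singleplex Bio-plex, expressed as % of LPS without inhibitor. n = 3 or 9, paired two-sided t-test.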

Toll-like receptor 4 [3] = molecular target: T2, Toll-like receptor 4; assay: Inhibition of LPS-induced TLR4 activation in human whole blood assessed as inhibition of TNFalpha release preincubated for 5 to 10 mins; how it was run: as §1
Toll-like receptor 4 [4] = molecular target: T2, Toll-like receptor 4; assay: Inhibition of LPS-induced TLR4 activation in human whole blood assessed as inhibition of IL-6 release preincubated for 5 to 10 mins; how it was run: as §1
Toll-like receptor 4 [5] = molecular target: T2, Toll-like receptor 4; assay: Inhibition of LPS-induced TLR4 activation in human whole blood assessed as inhibition of IL-8 release at 500 uM preincubated for 5 to 10 mins; how it was run: as §1
Toll-like receptor 4 [6] = molecular target: T2, Toll-like receptor 4; assay: Inhibition of LPS-induced TLR4 activation in human whole blood assessed as inhibition of TNFalpha release at 500 uM preincubated for 5 to 10 mins; how it was run: as §1
Toll-like receptor 4 [7] = molecular target: T2, Toll-like receptor 4; assay: Inhibition of LPS-induced TLR4 activation in human whole blood assessed as inhibition of IL-6 release at 500 uM preincubated for 5 to 10 mins; how it was run: as §1
Toll-like receptor 4 [8] = molecular target: T2, Toll-like receptor 4; assay: Inhibition of LPS-induced TLR4 activation in human whole blood assessed as inhibition of IL-6 release at 250 uM preincubated for 5 to 10 mins; how it was run: as §1
[9] = molecular target: RAC-alpha serine/threonine-protein kinase (Homo sapiens) (UniProt P31749); assay: Inhibition of AKT1 at 16 uM by luciferase fragment complementation assay
[10] = molecular target: Calcium/calmodulin-dependent protein kinase type 1 (Homo sapiens) (UniProt Q14012); assay: Inhibition of CAMK1 at 16 uM by luciferase fragment complementation assay
[11] = molecular target: Discoidin domain-containing receptor 2 (Homo sapiens) (UniProt Q16832); assay: Inhibition of DDR2 at 16 uM by luciferase fragment complementation assay
[12] = molecular target: Glycogen synthase kinase-3 alpha (Homo sapiens) (UniProt P49840); assay: Inhibition of GSK3alpha at 16 uM by luciferase fragment complementation assay
[13] = molecular target: Mitogen-activated protein kinase 1 (Homo sapiens) (UniProt P28482); assay: Inhibition of […] at 16 uM by luciferase fragment complementation assay
[14] = molecular target: Hepatocyte growth factor receptor (Homo sapiens) (UniProt P08581); assay: Inhibition of MET at 16 uM by luciferase fragment complementation assay
[15] = molecular target: Serine/threonine-protein kinase PAK 1 (Homo sapiens) (UniProt Q13153); assay: Inhibition of PAK1 at 16 uM by luciferase fragment complementation assay
[16] = molecular target: Platelet-derived growth factor receptor beta (Homo sapiens) (UniProt P09619); assay: Inhibition of PDGFRB at 16 uM by luciferase fragment complementation assay
[17] = molecular target: Serine/threonine-protein kinase pim-1 (Homo sapiens) (UniProt P11309); assay: Inhibition of PIM1 at 16 uM by luciferase fragment complementation assay
[18] = molecular target: Protein kinase C gamma type (Homo sapiens) (UniProt P05129); assay: Inhibition of PKCgamma at 16 uM by luciferase fragment complementation assay
[19] = molecular target: Serine/threonine-protein kinase PLK4 (Homo sapiens) (UniProt O00444); assay: Inhibition of PLK4 at 16 uM by luciferase fragment complementation assay
[20] = molecular target: Proto-oncogene tyrosine-protein kinase Src (Homo sapiens) (UniProt P12931); assay: Inhibition of SRC at 16 uM by luciferase fragment complementation assay

T2 sequence (O00206 whole entry): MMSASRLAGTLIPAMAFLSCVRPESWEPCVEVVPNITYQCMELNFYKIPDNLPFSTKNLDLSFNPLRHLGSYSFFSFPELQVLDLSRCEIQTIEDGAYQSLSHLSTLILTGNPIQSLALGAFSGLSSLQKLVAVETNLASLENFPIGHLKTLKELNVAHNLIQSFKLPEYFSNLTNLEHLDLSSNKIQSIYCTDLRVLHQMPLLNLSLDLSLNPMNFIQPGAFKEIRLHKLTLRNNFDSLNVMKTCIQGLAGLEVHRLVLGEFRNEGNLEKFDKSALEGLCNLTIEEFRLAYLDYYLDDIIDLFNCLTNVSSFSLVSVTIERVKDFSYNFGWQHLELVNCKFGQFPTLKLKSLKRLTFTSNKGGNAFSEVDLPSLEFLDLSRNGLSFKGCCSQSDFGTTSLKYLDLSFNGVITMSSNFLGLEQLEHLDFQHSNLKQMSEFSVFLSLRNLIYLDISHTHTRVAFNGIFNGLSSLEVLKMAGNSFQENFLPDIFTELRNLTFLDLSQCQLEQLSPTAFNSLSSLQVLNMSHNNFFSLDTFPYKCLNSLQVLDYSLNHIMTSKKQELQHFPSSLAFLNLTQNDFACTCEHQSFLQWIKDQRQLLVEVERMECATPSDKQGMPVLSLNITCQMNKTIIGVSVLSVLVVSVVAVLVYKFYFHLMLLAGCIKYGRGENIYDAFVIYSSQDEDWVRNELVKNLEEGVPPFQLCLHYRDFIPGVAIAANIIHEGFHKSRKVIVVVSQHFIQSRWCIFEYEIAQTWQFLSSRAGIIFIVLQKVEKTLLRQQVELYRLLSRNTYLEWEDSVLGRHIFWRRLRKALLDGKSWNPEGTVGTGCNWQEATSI
Chain of Glycogen synthase kinase-3 alpha (Homo sapiens) (P49840 2-483 limits assumed): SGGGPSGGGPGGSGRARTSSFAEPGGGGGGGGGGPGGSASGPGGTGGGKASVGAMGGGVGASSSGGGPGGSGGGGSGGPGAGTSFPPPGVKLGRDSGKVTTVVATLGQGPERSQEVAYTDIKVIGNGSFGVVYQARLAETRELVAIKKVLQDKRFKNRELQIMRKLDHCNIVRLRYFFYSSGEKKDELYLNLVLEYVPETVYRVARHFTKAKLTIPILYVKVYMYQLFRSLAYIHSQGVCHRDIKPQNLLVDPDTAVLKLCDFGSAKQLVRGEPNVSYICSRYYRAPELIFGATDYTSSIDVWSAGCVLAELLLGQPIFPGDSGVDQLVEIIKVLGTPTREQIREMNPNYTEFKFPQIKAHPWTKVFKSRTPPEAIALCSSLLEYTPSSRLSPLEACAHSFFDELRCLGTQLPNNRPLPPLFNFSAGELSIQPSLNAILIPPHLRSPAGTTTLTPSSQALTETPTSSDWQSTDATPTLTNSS
Chain of Serine/threonine-protein kinase PLK4 (Homo sapiens) (O00444 whole entry, the tested form may be a part): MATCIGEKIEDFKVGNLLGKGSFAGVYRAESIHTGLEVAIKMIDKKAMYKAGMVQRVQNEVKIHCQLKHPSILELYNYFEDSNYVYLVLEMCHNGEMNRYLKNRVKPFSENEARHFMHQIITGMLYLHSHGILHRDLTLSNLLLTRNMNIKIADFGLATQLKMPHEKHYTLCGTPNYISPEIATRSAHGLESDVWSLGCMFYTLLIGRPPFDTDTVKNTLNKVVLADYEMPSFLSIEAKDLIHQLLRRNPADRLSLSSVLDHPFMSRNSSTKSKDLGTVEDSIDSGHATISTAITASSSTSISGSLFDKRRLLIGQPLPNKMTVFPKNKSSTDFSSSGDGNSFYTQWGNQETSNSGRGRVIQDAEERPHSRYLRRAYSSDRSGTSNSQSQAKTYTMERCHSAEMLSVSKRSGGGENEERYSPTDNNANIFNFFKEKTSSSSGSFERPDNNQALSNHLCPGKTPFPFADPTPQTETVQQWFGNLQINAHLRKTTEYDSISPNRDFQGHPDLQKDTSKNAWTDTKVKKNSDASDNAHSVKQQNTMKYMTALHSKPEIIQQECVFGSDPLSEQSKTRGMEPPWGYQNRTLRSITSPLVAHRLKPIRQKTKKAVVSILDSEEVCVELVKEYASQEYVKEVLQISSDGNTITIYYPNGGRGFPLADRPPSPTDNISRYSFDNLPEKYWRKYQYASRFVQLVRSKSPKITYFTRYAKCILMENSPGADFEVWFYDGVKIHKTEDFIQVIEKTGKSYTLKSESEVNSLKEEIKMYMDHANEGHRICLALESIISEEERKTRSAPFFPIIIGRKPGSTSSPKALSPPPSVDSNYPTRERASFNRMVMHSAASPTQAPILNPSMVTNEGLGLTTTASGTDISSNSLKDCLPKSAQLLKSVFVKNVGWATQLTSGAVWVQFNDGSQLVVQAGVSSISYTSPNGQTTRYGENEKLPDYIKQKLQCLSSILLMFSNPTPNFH
Chain of Discoidin domain-containing receptor 2 (Homo sapiens) (Q16832 whole entry, the tested form may be a part): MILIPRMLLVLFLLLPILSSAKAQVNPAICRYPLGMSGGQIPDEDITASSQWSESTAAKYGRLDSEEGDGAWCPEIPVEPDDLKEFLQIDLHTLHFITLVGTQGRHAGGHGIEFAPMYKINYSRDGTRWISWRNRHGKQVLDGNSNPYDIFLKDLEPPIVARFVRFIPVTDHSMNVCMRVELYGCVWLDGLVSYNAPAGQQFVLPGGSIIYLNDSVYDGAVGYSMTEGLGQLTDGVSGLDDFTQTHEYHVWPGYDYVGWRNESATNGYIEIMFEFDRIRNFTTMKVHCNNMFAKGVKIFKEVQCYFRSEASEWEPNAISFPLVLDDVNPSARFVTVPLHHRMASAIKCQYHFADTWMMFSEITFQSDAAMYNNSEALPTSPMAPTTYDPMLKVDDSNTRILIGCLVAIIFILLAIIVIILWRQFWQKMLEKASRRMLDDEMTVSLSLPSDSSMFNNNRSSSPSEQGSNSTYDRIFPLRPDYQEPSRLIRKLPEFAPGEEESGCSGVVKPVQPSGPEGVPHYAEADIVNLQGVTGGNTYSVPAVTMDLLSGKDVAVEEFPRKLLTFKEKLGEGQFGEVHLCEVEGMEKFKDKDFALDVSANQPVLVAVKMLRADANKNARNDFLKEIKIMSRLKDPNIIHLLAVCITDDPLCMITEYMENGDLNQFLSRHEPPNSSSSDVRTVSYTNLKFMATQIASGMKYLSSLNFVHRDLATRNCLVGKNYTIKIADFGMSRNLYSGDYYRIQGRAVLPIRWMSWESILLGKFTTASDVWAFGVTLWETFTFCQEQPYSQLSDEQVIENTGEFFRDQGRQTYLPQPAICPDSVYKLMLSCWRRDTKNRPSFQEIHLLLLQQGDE
Chain of Platelet-derived growth factor receptor beta (Homo sapiens) (P09619 whole entry, the tested form may be a part): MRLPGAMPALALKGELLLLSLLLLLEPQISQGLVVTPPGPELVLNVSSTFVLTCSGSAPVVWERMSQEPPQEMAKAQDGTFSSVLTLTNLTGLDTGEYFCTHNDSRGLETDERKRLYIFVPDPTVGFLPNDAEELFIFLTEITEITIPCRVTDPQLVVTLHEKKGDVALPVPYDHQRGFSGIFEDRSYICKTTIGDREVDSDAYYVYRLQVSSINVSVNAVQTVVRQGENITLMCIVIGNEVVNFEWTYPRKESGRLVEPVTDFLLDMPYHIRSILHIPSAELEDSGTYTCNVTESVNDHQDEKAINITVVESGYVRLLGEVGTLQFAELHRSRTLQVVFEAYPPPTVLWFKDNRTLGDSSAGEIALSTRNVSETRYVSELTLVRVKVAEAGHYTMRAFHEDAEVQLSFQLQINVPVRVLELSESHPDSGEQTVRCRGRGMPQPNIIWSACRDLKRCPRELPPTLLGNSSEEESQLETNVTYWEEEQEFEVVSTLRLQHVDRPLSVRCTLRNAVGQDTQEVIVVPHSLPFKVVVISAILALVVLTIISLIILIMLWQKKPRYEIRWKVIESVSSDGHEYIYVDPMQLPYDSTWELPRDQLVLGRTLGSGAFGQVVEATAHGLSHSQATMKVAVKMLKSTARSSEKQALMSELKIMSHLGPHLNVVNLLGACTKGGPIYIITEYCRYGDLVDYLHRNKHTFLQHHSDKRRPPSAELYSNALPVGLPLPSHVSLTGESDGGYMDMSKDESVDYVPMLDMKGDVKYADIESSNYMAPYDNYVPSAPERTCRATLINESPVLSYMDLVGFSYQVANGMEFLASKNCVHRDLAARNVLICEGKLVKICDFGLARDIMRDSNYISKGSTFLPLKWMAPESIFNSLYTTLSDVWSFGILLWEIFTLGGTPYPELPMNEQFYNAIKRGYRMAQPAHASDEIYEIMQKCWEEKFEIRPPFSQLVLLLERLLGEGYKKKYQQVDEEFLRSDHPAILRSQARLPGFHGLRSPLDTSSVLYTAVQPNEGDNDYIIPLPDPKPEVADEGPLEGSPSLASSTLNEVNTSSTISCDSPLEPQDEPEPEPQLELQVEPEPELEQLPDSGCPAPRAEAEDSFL

| SMILES | IC50 (Toll-like receptor 4 [1]) [µM] | Activity (Blood) | also measured |
| --- | --- | --- | --- |
| Cc1nn(Cc2ccccc2)c(C)c1CN(C)CC(O)COc1ccccc1 (racemic) | > 100 | Non-toxic | inhibition (Toll-like receptor 4 [2]): Dose-dependent effect; inhibition (Toll-like receptor 4 [3]): Dose-dependent effect; inhibition (Toll-like receptor 4 [4]): Dose-dependent effect; inhibition (Toll-like receptor 4 [5]): Active; inhibition (Toll-like receptor 4 [6]): Active; inhibition (Toll-like receptor 4 [7]): Active; inhibition (Toll-like receptor 4 [8]): inactive |
| CCOc1ccc(OCC(O)CN(C)Cc2c(C)nn(Cc3ccccc3)c2C)cc1 (racemic) | 51.8 | Non-toxic | – |
| CCOc1ccc(OCC(O)CN(C)Cc2c(C)nn(Cc3ccccc3C)c2C)cc1 (racemic) | 47.7 | Non-toxic | – |
| CCOc1ccc(OCC(O)CN(C)Cc2c(C)nn(Cc3ccccc3OC)c2C)cc1 (racemic) | > 100 | Non-toxic | – |
| CCOc1ccc(OCC(O)CN(C)Cc2c(C)nn(Cc3ccc(OC)cc3)c2C)cc1 (racemic) | 67.6 | Non-toxic | – |
| CCOc1ccc(OCC(CN(C)Cc2c(C)nn(Cc3ccccc3Cl)c2C)OC)cc1 (racemic) | 19.8 | – | – |
| CCOc1ccc(OCC(O)CN(C)Cc2c(C)nn(Cc3cccc(Cl)c3)c2C)cc1 (racemic) | 16.5 | Non-toxic | – |
| C=Cc1ccccc1Cn1nc(C)c(CN(C)CC(O)COc2ccc(OCC)cc2)c1C (racemic) | 24.7 | Non-toxic | – |
| CCOc1ccc(OCC(O)CN(C)Cc2c(C)nn(Cc3ccccc3C(F)(F)F)c2C)cc1 (racemic) | 32.1 | Non-toxic | – |
| C=CCOc1ccc(OCC(O)CN(C)Cc2c(C)nn(Cc3ccccc3C=C)c2C)cc1 (racemic) | 23.1 | Non-toxic | – |
| Cc1nn(Cc2ccccc2C(F)(F)F)c(C)c1CN(C)CC(O)COc1ccc(C(F)(F)F)cc1 (racemic) | 27.3 | Non-toxic | – |
| Cc1nn(Cc2ccccc2Cl)c(C)c1CN(C)CC(O)COc1ccc(C#N)cc1 (racemic) | 52.7 | Non-toxic | – |

More lines, main results first:

| IC50 (Toll-like receptor 4 [1]) [µM] | SMILES | Activity (Blood) | also measured |
| --- | --- | --- | --- |
| 15.6 | Cc1nn(Cc2ccccc2Cl)c(C)c1CN(C)C[C@H](O)COc1ccc(Cl)cc1 | Non-toxic | – |
| 24.8 | CCOc1ccc(OC[C@H](O)CN(C)Cc2c(C)nn(Cc3ccccc3Cl)c2C)cc1 | Non-toxic | – |
| 24.3 | CCOc1ccc(OC[C@@H](O)CN(C)Cc2c(C)nn(Cc3ccccc3Cl)c2C)cc1 | Non-toxic | – |
| 15.5 | Cc1nn(Cc2ccccc2Cl)c(C)c1CN(C)C[C@@H](O)COc1ccc(Cl)cc1 | Non-toxic | – |
| 64.3 | Cc1nn(Cc2ccccc2Cl)c(C)c1CN(C)CC(O)COc1ccccc1 (racemic) | Non-toxic | – |
| 57.3 | COCCc1ccc(OCC(O)CN(C)Cc2c(C)nn(Cc3ccccc3Cl)c2C)cc1 (racemic) | Non-toxic | – |
| 92.5 | COc1ccccc1OCC(O)CN(C)Cc1c(C)nn(Cc2ccccc2Cl)c1C (racemic) | Non-toxic | – |
| 47.7 | CCOc1ccc(OCC(O)CN(C)Cc2c(C)nn(Cc3ccccc3F)c2C)cc1 (racemic) | Non-toxic | – |
| 21.8 | CCOc1ccc(OCC(O)CN(C)Cc2c(C)nn(Cc3ccc(Cl)c(Cl)c3)c2C)cc1 (racemic) | Non-toxic | – |
| 44.6 | C=CCOc1ccc(OCC(O)CN(C)Cc2c(C)nn(Cc3ccccc3Cl)c2C)cc1 (racemic) | Non-toxic | – |
| 16.1 | Cc1nn(Cc2ccccc2Cl)c(C)c1CN(C)CC(O)COc1ccc(Cl)cc1 (racemic) | Non-toxic | inhibition [9]: ≤ 27%; inhibition [10]: ≤ 27%; inhibition [11]: ≤ 27%; inhibition [12]: ≤ 27%; inhibition [13]: ≤ 27%; inhibition [14]: ≤ 27%; inhibition [15]: ≤ 27%; inhibition [16]: ≤ 27%; inhibition [17]: ≤ 27%; inhibition [18]: ≤ 27%; inhibition [19]: ≤ 27%; inhibition [20]: ≤ 27% |
| 20.1 | Cc1nn(Cc2ccccc2Cl)c(C)c1CN(C)CC(O)COc1ccc(Cl)c(Cl)c1 (racemic) | Non-toxic | – |
| 23.2 | C=Cc1ccccc1Cn1nc(C)c(CN(C)CC(O)COc2ccc(Cl)cc2)c1C (racemic) | Non-toxic | – |
| 23.7 | Cc1nn(Cc2ccccc2Cl)c(C)c1CN(C)CC(O)COc1ccc(C(F)(F)F)cc1 (racemic) | Non-toxic | – |
